Series [1] addresses T1, Antigen-presenting glycoprotein CD1d (Mus musculus) (UniProt P11609+P11610). The series is described as follows: Binding affinity to CD1d in C57BL/6 mouse splenocytes assessed as iNKT cell stimulating activity by measuring induction of Th1-cytokine, IFN-gamma production incubated for 48 hrs by ELISA. In kind it is cell-based. The essentials:
(§1)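 Spleens from female C57BL/6 mice passed through a 100 µM strainer, RBC-lysed (ammonium chloride/KHCO3/EDTA buffer, pH 7.2, 5 min, 4 °C), PBS-washed. Splenocytes at 1×10^5/well in RPMI 1640 with 10% FBS and 1% penicillin-streptomycin, exposed to glycolipid at three concentrations (0.01-1 µM) for 48 h at 37 °C. IFN-γ and IL-4 in supernatant measured by ELISA (pg/mL); α-GalCer positive control.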
(In general: In an ELISA, binding on a coated surface is turned into a signal by an enzyme label.)

Series [2] concerns Mus musculus. The series is described as follows: Immunostimulatory activity in C57BL/6 mouse assessed as induction of Th1 cytokine-biased response by measuring AUC ratio of IFN-gamma/IL-4 cytokine release at 100 ug/kg, ip measured after 24 hrs by ELISA. In kind it is functional. An outline of the steps:
(§2)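 Female C57BL/6 mice given glycolipid ip at 100 µg/kg (DMSO stock diluted in PBS). Serum IFN-γ and IL-4 measured by ELISA at several time points up to 24 h, 3 mice per group tested individually. Th1 bias expressed as IFN-γ/IL-4 ratio and as area-under-curve ratio of IFN-γ/IL-4 release.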

For series [3], the target named is T1, Antigen-presenting glycoprotein CD1d (Mus musculus). The series is described as follows: Binding affinity to CD1d in C57BL/6 mouse splenocytes assessed as iNKT cell stimulating activity by measuring maximal induction of Th1-cytokine, IFN-gamma production at 1 uM incubated for 48 hrs by ELISA. The class given is cell-based. An outline of the steps: as §1
The target is the same in series [4]. The series is described as follows: Binding affinity to CD1d in C57BL/6 mouse splenocytes assessed as iNKT-cell stimulating activity by measuring IFN-gamma/IL-4 ratio at 0.01 uM incubated for 48 hrs by ELISA. The class given is cell-based. To be noted: in the assay text read “IFN-gamma/IL-4 ratio” for “IFN-gamma/IL-6 ratio”. An outline of the steps:
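Splenocytes prepared and cultured as for the cytokine assay (1×10^5/well, RPMI 1640 with 10% FBS, 48 h, 37 °C). IFN-γ and IL-4 determined by ELISA at 0.01 µM glycolipid and expressed as the relative proportion (IFN-γ/IL-4 ratio).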

The test system of series [5] is Mus musculus. The series is described as follows: Immunostimulatory activity in C57BL/6 mouse assessed as increase in IL-4 level in serum at 100 ug/kg, ip measured after 6 hrs by ELISA. The class given is functional, organism-based. An outline of the steps:
(§3)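 Female C57BL/6 mice, 7-8 weeks, 25-28 g, SPF housing. Glycolipid 1 mg/mL DMSO stock diluted in PBS, given ip at 100 µg/kg. Serum taken at several time points after injection and IFN-γ and IL-4 measured by ELISA; 3 mice per group, each serum tested individually.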

Series [6] has as its system Splenocyte. The series is described as follows: Induction of cell proliferation in C57BL/6 mouse splenocytes at 1 uM incubated for 48 hrs by MTT assay. The class given is functional, cell-based. The essentials:
(§4)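 Female C57BL/6 splenocytes, strained and RBC-lysed, plated at 1×10^5/well in RPMI 1640 with 10% FBS and 1% penicillin-streptomycin, treated 48 h at 37 °C at 1, 0.1 and 0.01 µM. MTT (5 mg/mL) added for 4 h, formazan dissolved in DMSO, OD read at 570 nm. Viability given as % of medium-only control cells.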
In general terms: Tetrazolium dyes change colour on reduction, which living cells bring about.

Series [7] addresses T1, Antigen-presenting glycoprotein CD1d (Mus musculus). The series is described as follows: Binding affinity to CD1d in C57BL/6 mouse splenocytes assessed as iNKT cell stimulating activity by measuring induction of Th2-cytokine, IL-4 production incubated for 48 hrs by ELISA. The class given is cell-based. The essentials:
as §1

In series [8] the test system is Mus musculus. The series is described as follows: Immunostimulatory activity in C57BL/6 mouse assessed as IFN-gamma level in serum at 100 ug/kg, ip measured after 24 hrs by ELISA. The class given is functional. The essentials:
as §3

In series [9] the target is T1, Antigen-presenting glycoprotein CD1d (Mus musculus). The series is described as follows: Binding affinity to CD1d in C57BL/6 mouse splenocytes assessed as iNKT cell stimulating activity by measuring maximal induction of Th2-cytokine, IL-4 production at 1 uM incubated for 48 hrs by ELISA. The class given is cell-based. An outline of the steps:
as §1

In series [10] the test system is Splenocyte. The series is described as follows: Cytotoxicity against C57BL/6 mouse splenocytes assessed as reduction in cell viability at 0.01 to 1 uM incubated for 48 hrs by MTT assay. In kind it is cell-based. The essentials:
as §4

In series [11] the test system is Splenocyte. The series is described as follows: Induction of cell proliferation in C57BL/6 mouse splenocytes incubated for 48 hrs by MTT assay. In kind it is functional, cell-based. The essentials:
as §4

Series [12] relates to Mus musculus. The series is described as follows: Immunostimulatory activity in C57BL/6 mouse assessed as induction of Th1 cytokine-biased response by measuring IFN-gamma/IL-4 ratio at 100 ug/kg, ip measured after 24 hrs by ELISA.
The test system of series [13] is Mus musculus. The series is described as follows: Immunostimulatory activity in C57BL/6 mouse assessed as increase in IL-4 level in serum at 100 ug/kg, ip measured after 3 hrs by ELISA. The class given is functional, organism-based. The essentials: as §3
Series [14] has as its system Mus musculus. The series is described as follows: Immunostimulatory activity in C57BL/6 mouse assessed as increase in IFN-gamma level in serum at 100 ug/kg, ip measured after 6 to 24 hrs by ELISA. In kind it is functional, organism-based. The essentials:
as §3

Series [15] has as its system Mus musculus. The series is described as follows: Immunostimulatory activity in C57BL/6 mouse assessed as induction of Th1 cytokine-biased response by measuring IFN-gamma/IL-6 ratio at 100 ug/kg, ip measured after 24 hrs by ELISA. In kind it is functional. The following applies: in the assay text read “IFN-gamma/IL-4 ratio” for “IFN-gamma/IL-6 ratio”. An outline of the steps:
as §2

The source made the active and inactive calls. The calls are words filed in the database; no cut-off is given here.

In the case of `CCCCCCCCCCCCCCCCCCCCCCCCCC(=O)N[C@@H](CO[C@H]1O[C@H](Cn2cc(C(=O)N[C@@H](CCCCN)C(=O)OC)nn2)[C@H](O)[C@H](O)[C@H]1O)[C@H](O)[C@H](O)CCCCCCCCCCCCCC`, the Activity result in series [1] was “Dose-dependent effect”; in series [7], “Dose-dependent effect”; in the series on Mus musculus [8], 3886 pg/mL; in the series on Splenocyte [10], “Non-Toxic”; with Splenocyte [11], “Dose-dependent effect”. Further, the Ratio in the series with Mus musculus [2] worked out at 23.6; in [4], 4.9; with Mus musculus [12], 5.6. For the same compound, the outcome (in series [3]; in the series with Mus musculus [5]; in the series with Splenocyte [6]; in series [9]) was Active.

Consider `CCCCCCCCCCCCCCCCCCCCCCCCCC(=O)N[C@@H](CO[C@H]1O[C@H](Cn2cc(C(=O)N[C@@H](Cc3ccccc3)C(=O)OC)nn2)[C@H](O)[C@H](O)[C@H]1O)[C@H](O)[C@H](O)CCCCCCCCCCCCCC`, for which the Activity entry in [1] is “Dose-dependent effect”; in series [7], “Dose-dependent effect”; in the series with Splenocyte [10], “Non-Toxic”; in the series with Splenocyte [11] it was “Dose-dependent effect”. Moreover, the result (in series [3]; with Splenocyte [6]; in the series on Mus musculus [13]; with Mus musculus [8]; in series [9]; in the series with Mus musculus [14]) was Active. In addition, the Ratio in [4] turned out to be 3.3.

On to `CCCCCCCCCCCCCCCCCCCCCCCCCC(=O)N[C@@H](CO[C@H]1O[C@H](Cn2cc(C(=O)N[C@@H](CO)C(=O)OC)nn2)[C@H](O)[C@H](O)[C@H]1O)[C@H](O)[C@H](O)CCCCCCCCCCCCCC`, for which the Activity entry in [1] was “Dose-dependent effect”; in [7], “Dose-dependent effect”; in the series on Mus musculus [8], 4755 pg/mL; in the series with Splenocyte [10], “Non-Toxic”; with Splenocyte [11] it was “Dose-dependent effect”. Besides, the result (in [3]; in the series with Splenocyte [6]; in the series on Mus musculus [13]; in series [9]; in the series on Mus musculus [14]) was Active. The Ratio in [4] amounted to 1.7; in the series with Mus musculus [15] it was 1.8.

Turning to `CCCCCCCCCCCCCCCCCCCCCCCCCC(=O)N[C@@H](CO[C@H]1O[C@H](CO)[C@H](O)[C@H](O)[C@H]1O)[C@H](O)[C@H](O)CCCCCCCCCCCCCC` [RGI-7000], the Activity result in series [1] is “Dose-dependent effect”; in series [7] it was “Dose-dependent effect”; in the series with Mus musculus [8] it was 2925 pg/mL. In addition, the Ratio in the series on Mus musculus [2] came out at 13.2; in the series with Mus musculus [15] it was 2.5. The result (in series [3]; in the series on Mus musculus [13]; in series [9]; in the series on Mus musculus [14]) was Active.

Consider `CCCCCCCCCCCCCCCCCCCCCCCCCC(=O)N[C@@H](CO[C@H]1O[C@H](Cn2cc(C(=O)NCC(=O)OC)nn2)[C@H](O)[C@H](O)[C@H]1O)[C@H](O)[C@H](O)CCCCCCCCCCCCCC`, for which the Activity result in [1] was “Dose-dependent effect”; in [7] it was “Dose-dependent effect”; with Splenocyte [10], “Non-Toxic”; with Splenocyte [11], “Dose-dependent effect”. In addition, the result (in series [3]; with Splenocyte [6]; in the series on Mus musculus [13]; in the series on Mus musculus [8]; in [9]; in the series on Mus musculus [14]) was Active. The Ratio in series [4] was 2.1.

Values taken from ChEMBL document CHEMBL4609997, “Synthesis and biological activities of amino acids functionalized α-GalCer analogues” (Bioorg Med Chem, 2020).
